Results from ChEMBL document CHEMBL1208778, “Synthesis and anti-cancer activity of chalcone linked imidazolones” (2010).
Calls of active or inactive are those of the source. No cut-off for these calls is given here.

Legend:
[1] = Growth inhibition of human RPMI8266 cells; type: functional
Outline: (§1)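 Five-dose testing was run within the NCI (Bethesda) in vitro Anticancer Screen Program on a panel of 53 human tumour cell lines from nine cancer types. Growth inhibition is reported as GI50.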

K562 = assay: Growth inhibition of human K562 cells; type: functional; outline: as §1
A549 = assay: Growth inhibition of human A549 cells; type: functional; outline: as §1
EKVX = assay: Growth inhibition of human EKVX cells; type: functional; outline: as §1
HOP-62 = assay: Growth inhibition of human HOP62 cells; type: functional; outline: as §1
HOP-92 = assay: Growth inhibition of human HOP92 cells; type: functional; outline: as §1
NCI-H226 = assay: Growth inhibition of human NCI-H226 cells; type: functional; outline: as §1
NCI-H23 = assay: Growth inhibition of human NCI-H23 cells; type: functional; outline: as §1
NCI-H322M = assay: Growth inhibition of human NCI-H322M cells; type: functional; outline: as §1
NCI-H460 = assay: Growth inhibition of human NCI-H460 cells; type: functional; outline: as §1
NCI-H522 = assay: Growth inhibition of human NCI-H522 cells; type: functional; outline: as §1
COLO 205 = assay: Growth inhibition of human COLO205 cells; type: functional; outline: as §1
HCC 2998 = assay: Growth inhibition of human HCC2998 cells; type: functional; outline: as §1
HCT-116 = assay: Growth inhibition of human HCT116 cells; type: functional; outline: as §1
HCT-15 = assay: Growth inhibition of human HCT15 cells; type: functional; outline: as §1
HT-29 = assay: Growth inhibition of human HT-29 cells; type: functional; outline: as §1
KM12 = assay: Growth inhibition of human KM12 cells; type: functional; outline: as §1
SW-620 = assay: Growth inhibition of human SW620 cells; type: functional
Outline: (§2)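 Compounds that passed a preliminary screen were tested at five doses in the NCI (Bethesda) in vitro Anticancer Screen Program against a 53-line human tumour panel spanning leukemia, lung, colon, CNS, melanoma, ovarian, renal, prostate and breast. Growth inhibition is reported as GI50.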

SF-268 = assay: Growth inhibition of human SF268 cells; type: functional; outline: as §1
SF-295 = assay: Growth inhibition of human SF295 cells; type: functional; outline: as §1
SF-539 = assay: Growth inhibition of human SF539 cells; type: functional; outline: as §1
SNB-19 = assay: Growth inhibition of human SNB19 cells; type: functional; outline: as §2
SNB-75 = assay: Growth inhibition of human SNB75 cells; type: functional; outline: as §2
U-251 = assay: Growth inhibition of human U251 cells; type: functional; outline: as §2
A498 = assay: Growth inhibition of human A498 cells; type: functional; outline: as §1
786-0 = assay: Growth inhibition of human 786-0 cells; type: functional; outline: as §1
ACHN = assay: Growth inhibition of human ACHN cells; type: functional; outline: as §1
CAKI-1 = assay: Growth inhibition of human Caki1 cells; type: functional; outline: as §1
RXF 393 = assay: Growth inhibition of human RXF393 cells; type: functional; outline: as §1
SN12C = assay: Growth inhibition of human SN12C cells; type: functional; outline: as §2
TK-10 = assay: Growth inhibition of human TK10 cells; type: functional; outline: as §2
UO-31 = assay: Growth inhibition of human UO31 cells; type: functional; outline: as §2
PC-3 = assay: Growth inhibition of human PC3 cells; type: functional; outline: as §1
OVCAR-3 = assay: Growth inhibition of human OVCAR-3 cells; type: functional; outline: as §1
OVCAR-4 = assay: Growth inhibition of human OVCAR4 cells; type: functional; outline: as §1
OVCAR-5 = assay: Growth inhibition of human OVCAR5 cells; type: functional; outline: as §1
OVCAR-8 = assay: Growth inhibition of human OVCAR8 cells; type: functional; outline: as §1
NCI/ADR-RES = assay: Growth inhibition of human NCI/ADR-RES cells; type: functional; outline: as §1
SK-OV-3 = assay: Growth inhibition of human SKOV3 cells; type: functional; outline: as §2
MCF7 [2] = assay: Growth inhibition of human MCF7 cells; type: functional; outline: as §1
MDA-MB-231 = assay: Growth inhibition of human MDA-MB-231 cells; type: functional; outline: as §1
[3] = Growth inhibition of human Hs 578T cells; type: functional; outline: as §1
BT-549 = assay: Growth inhibition of human BT549 cells; type: functional; outline: as §1
T47D = assay: Growth inhibition of human T47D cells; type: functional; outline: as §2
LOX IMVI = assay: Growth inhibition of human LOXIMVI cells; type: functional; outline: as §1
Malme-3M = assay: Growth inhibition of human MALME-3M cells; type: functional; outline: as §1
M14 = assay: Growth inhibition of human M14 cells; type: functional; outline: as §1
MDA-MB-435 = assay: Growth inhibition of human MDA-MB-435 cells; type: functional; outline: as §1
SK-MEL-2 = assay: Growth inhibition of human SK-MEL-2 cells; type: functional; outline: as §1
SK-MEL-28 = assay: Growth inhibition of human SK-MEL-28 cells; type: functional; outline: as §1
SK-MEL-5 = assay: Growth inhibition of human SK-MEL-5 cells; type: functional; outline: as §1
UACC-257 = assay: Growth inhibition of human UACC257 cells; type: functional; outline: as §2
UACC-62 = assay: Growth inhibition of human UACC62 cells; type: functional; outline: as §2
MCF7 [4] = assay: Cell cycle arrest in human MCF7 cells assessed as accumulation at G0 phase at 10 uM after 24 hrs by FACS analysis; type: functional
Outline: (§3)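 MCF-7 breast carcinoma cells were exposed to 10 µM test compound for 24 h, with DMSO as the vehicle control. Cell-cycle distribution was read by FACS as the percentage of cells in G0, G1, S and G2/M.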

MCF7 [5] = assay: Cell cycle arrest in human MCF7 cells assessed as accumulation at G1 phase at 10 uM after 24 hrs by FACS analysis; type: functional; outline: as §3
MCF7 [6] = assay: Cell cycle arrest in human MCF7 cells assessed as accumulation at S phase at 10 uM after 24 hrs by FACS analysis; type: functional; outline: as §3
MCF7 [7] = assay: Cell cycle arrest in human MCF7 cells assessed as accumulation at G2/M phase at 10 uM after 24 hrs by FACS analysis; type: functional; outline: as §3
MCF7 [8] = assay: Cell cycle arrest in human MCF7 cells assessed as accumulation at G0 phase at 30 uM after 24 hrs by FACS analysis; type: functional
Outline: (§4)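 MCF-7 cells were treated at 30 µM for 24 h alongside a DMSO control. Fractions in G0, G1, S and G2/M phases were measured by FACS, and values are means of three experiments.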

MCF7 [9] = assay: Cell cycle arrest in human MCF7 cells assessed as accumulation at G1 phase at 30 uM after 24 hrs by FACS analysis; type: functional; outline: as §4
MCF7 [10] = assay: Cell cycle arrest in human MCF7 cells assessed as accumulation at S phase at 30 uM after 24 hrs by FACS analysis; type: functional; outline: as §4
MCF7 [11] = assay: Cell cycle arrest in human MCF7 cells assessed as accumulation at G2/M phase at 30 uM after 24 hrs by FACS analysis; type: functional; outline: as §4
MCF7 [12] = assay: Induction of apoptosis in human MCF7 cells assessed as decrease in procaspase 7 level at 30 uM after 24 hrs by Western blot analysis; type: functional, cell-based
Outline: (§5)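 MCF-7 breast carcinoma cells were exposed to 30 µM compound for 24 h, with CA-4 as positive control. Cell lysates were then immunoblotted with antibodies to procaspase-7 and cleavage-specific PARP, using β-actin as loading control.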

MCF7 [13] = assay: Induction of apoptosis in human MCF7 cells assessed as […] in PARP cleavage at 30 uM after 24 hrs by Western blot analysis; type: functional, cell-based; outline: as §5

Structure (SMILES): COc1cc(/C=C/C(=O)c2cccc(-n3cc(-c4ccccc4)[nH]c3=O)c2)ccc1O
- GI50 [1]: 1670 nM
- GI50 (K562): 2040 nM
- GI50 (A549): 3850 nM
- GI50 (EKVX): 3900 nM
- GI50 (HOP-62): 1480 nM
- GI50 (HOP-92): 2270 nM
- GI50 (NCI-H226): 2600 nM
- GI50 (NCI-H23): 2020 nM
- GI50 (NCI-H322M): 3390 nM
- GI50 (NCI-H460): 1950 nM
- GI50 (NCI-H522): 2360 nM
- GI50 (COLO 205): 2210 nM
- GI50 (HCC 2998): 1510 nM
- GI50 (HCT-116): 1400 nM
- GI50 (HCT-15): 2730 nM
- GI50 (HT-29): 3770 nM
- GI50 (KM12): 1610 nM
- GI50 (SW-620): 2290 nM
- GI50 (SF-268): 2070 nM
- GI50 (SF-295): 3040 nM
- GI50 (SF-539): 1910 nM
- GI50 (SNB-19): 2960 nM
- GI50 (SNB-75): 3900 nM
- GI50 (U-251): 2110 nM
- GI50 (A498): 1680 nM
- GI50 (786-0): 1350 nM
- GI50 (ACHN): 2500 nM
- GI50 (CAKI-1): 2190 nM
- GI50 (RXF 393): 2270 nM
- GI50 (SN12C): 3310 nM
- GI50 (TK-10): 5290 nM
- GI50 (UO-31): 2180 nM
- GI50 (PC-3): 2520 nM
- GI50 (OVCAR-3): 2290 nM
- GI50 (OVCAR-4): 5190 nM
- GI50 (OVCAR-5): 2040 nM
- GI50 (OVCAR-8): 4110 nM
- GI50 (NCI/ADR-RES): 2920 nM
- GI50 (SK-OV-3): 3760 nM
- GI50 (MCF7 [2]): 1550 nM
- GI50 (MDA-MB-231): 3360 nM
- GI50 [3]: 4160 nM
- GI50 (BT-549): 2780 nM
- GI50 (T47D): 2700 nM
- GI50 (LOX IMVI): 1880 nM
- GI50 (Malme-3M): 2670 nM
- GI50 (M14): 2610 nM
- GI50 (MDA-MB-435): 2140 nM
- GI50 (SK-MEL-2): 3650 nM
- GI50 (SK-MEL-28): 1850 nM
- GI50 (SK-MEL-5): 1590 nM
- GI50 (UACC-257): 6810 nM
- GI50 (UACC-62): 2010 nM
- Activity (MCF7 [4]): 11.17%
- Activity (MCF7 [5]): 25.85%
- Activity (MCF7 [6]): 14.13%
- Activity (MCF7 [7]): 48.85%
- Activity (MCF7 [8]): 40.05%
- Activity (MCF7 [9]): 49.91%
- Activity (MCF7 [10]): 2.41%
- Activity (MCF7 [11]): 7.63%
- Activity (MCF7 [12]): Active
- Activity (MCF7 [13]): Active
